Screening data: PubChem, several laboratories
HSF-1 act: increases HSF-1 driven luciferase reporter signal; NIH3T3-HGL HSF-1 luciferase reporter, MG132, 8 h; 100% = twice DMSO control signal; activation, % at 9 µM; 300,000 tested, 1.7% active;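 active = mean replicate activation of at least 50% with a set share of replicates each reaching 50%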;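 note: 0% = median of the neutral control wells and 100% = twice that signal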
NS3 helicase inh: inhibitors of Hepatitis C virus NS3 helicase; AID 1800; 290,000 tested, 0.56% active; NS3 helicase DNA unwinding, Cy5 molecular beacon fluorescence; inhibition, % at 10.9 µM;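 active = inhibition above the mean of all tested compounds plus 3 SD, set per campaign, cut at about 35% in these data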;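 note: 0% = DMSO wells and 100% = thioflavine S control wells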
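Material: hepatitis C virus NS3 helicase domain fragment enzyme; measured by: Cy5 fluorescence, 0 and 60 min reads; control set: DMSO and thioflavine S; incubation: 60 min unwinding reaction at 25 °C after ATP addition; read-out basis: % inhibition from 60/0 min fluorescence ratio, DMSO 0%, thioflavine S 100%; repeats: singlicate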
HSP90 refold inh: HSP90 refolding inhibition in rabbit reticulocyte lysate. inhibition, % at 5.6 µM. 290,000 tested, 0.91% active. AID 1789. luciferase refolding luminescence, 3 h;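 active = inhibition above the screen-wide mean plus 3 SD, computed separately per campaign, cut at about 16% in these data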;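 note: 0% = DMSO wells and 100% = 60 µM geldanamycin wells; inhibitors lower the luminescence because luciferase stays unfolded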
HSF1 inh: HSF1 inhibition. NIH3T3-HGL HSE-luciferase, MG132-induced, luminescence 8 h; stronger effect = lower value. 300,000 tested, 0.77% active. activity change, negative = inhibition, % at 7.5 µM (by protocol);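 active = more than half of replicate wells show activity change below -50%, luminescence cut by over half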;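 note: luciferase reports HSF-1 transcriptional activity via heat shock element; 0% = median of DMSO wells and -100% = zero luminescence signal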
Lipid droplet: modulators of hepatic lipid droplet formation; AID 1656; AML12 mouse hepatocytes, oleate lipid droplets, BODIPY imaging; 240,000 tested, 0.4% active; inhibition, % at 6.5 µM;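 active = lipid droplet intensity inhibited by at least 50%, with more than 500 cells counted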
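Test system: AML12 mouse liver cells; schedule: overnight exposure; technique: high-content imaging of BODIPY-stained droplets and DAPI nuclei; read-out: % inhibition of corrected integrated BODIPY droplet signal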
Starred values were filed as active, the others as inactive; . = no result shown. Most compounds without a hit are left out; they make up all but 3.8% or so of the library.

SMILES	HSF-1 act	NS3 helicase inh	HSP90 refold inh	HSF1 inh	Lipid droplet
CC(NC(=O)c1ccc(F)cc1F)C1CC2CCC1C2 (stereo not drawn)	-4	7	1	1	2
COc1cc(C)ccc1OCCCOc1ccccc1Br	27	2	1	20	.
c1ccc(CNc2nc(N3CCN(Cc4ccccc4)CC3)nc3ccccc23)cc1	-65	-89	4	-55*	-10
CCc1ccc(/C=C/C(=O)c2ccc(N3CCOCC3)cc2)cc1	55*	-5	-1	24	-13
COc1ccccc1C(=O)CSc1nnc(-c2ccco2)o1	69*	3	-1	50	3
CCCc1ccc(OCc2ccc(C(=O)N3CCCC3)o2)cc1	24	-3	17*	8	2
COc1cc(/C=C2/NC(=O)N(Cc3ccccc3F)C2=O)ccc1Oc1ccc([N+](=O)[O-])cn1	24	-1	-1	14	16
CC(C)c1ccc(-c2nnn(CCC#N)n2)cc1	10	3	2	7	8
Cc1cc(=O)n2c(n1)NC(Nc1cccc(C)c1C)=NC2c1ccccc1 (stereo not drawn)	12	-4	0	-3	-11
COC(=O)C1CCN(CC(=O)NC(=O)NC2CCCCC2)CC1	-8	-5	-2	0	-1
Cc1ccc(C(=O)/C=C/c2ccc(-c3ccc(C)cc3)o2)cc1	56*	24	-5	27	-10
COc1ccc(C2CC(=O)C3=C(C2)Nc2ncnn2C3c2ccccc2C)cc1 (stereo not drawn)	-24	-8	1	-5	.
C=CCn1c(SCC(=O)N(C)C)nc2cc(C(=O)O)ccc2c1=O	-9	-2	-2	-6	-5
COc1cc(/C=C2\SC(c3ccc(C)cc3)=NC2=O)cc(OC)c1O	5	-5	-2	-3	-5
CC(C)C/C=C1\CCc2c([nH]c3ccccc23)C1=O	59*	-6	0	51	-5
COc1ccc(-c2cc(-c3cc(OC)ccc3O)[nH]n2)cc1	1	-7	0	1	-3
BrC(=C\c1ccccc1)/C=N/N1CCN(c2ccccc2)CC1	162*	-11	-2	107	-10
Clc1ccc(-c2ccc(CNCC3CCCO3)o2)cc1 (stereo not drawn)	79*	-7	1	62	0
Cn1c(-c2cc3ccc(OC(=O)C(C)(C)C)cc3oc2=O)nc2ccccc21	58*	4	-3	14	.
CCC(CO)n1c(SCc2cc([N+](=O)[O-])cc3c2OCOC3)nc2ccccc2c1=O (stereo not drawn)	56*	-10	1	33	-5
O=C(CCS(=O)(=O)c1ccccc1)N(CCCN1CCOCC1)c1nc2ccc(F)cc2s1	147*	.	.	138	.
CC(=O)NCCC(=O)Nc1nc(-c2cccs2)c(-c2cccs2)s1	182*	0	-9	133	9
Cc1c(/C=N/NC(=O)c2ccc(Br)o2)cnn1C	61*	2	0	21	1
CC(=O)c1ccc(NC(=O)c2ccc(C)c(Br)c2)cc1	56*	-9	-1	32	-2
COC(=O)c1ccc2c(=O)n(CC3CCCO3)c(SCC(=O)Nc3ccccc3OC)nc2c1 (stereo not drawn)	55*	-10	4	28	.
SMILES	HSF-1 act	NS3 helicase inh	HSP90 refold inh	HSF1 inh	Lipid droplet
O=c1c2ccccc2nc(COc2ccccc2)n1/N=C/c1cn[nH]c1-c1ccccc1	4	4	0	-18	0
CCc1cc(=O)oc2c(C)c(OCC(=O)NCCCn3ccnc3)ccc12	-13	3	0	-1	-31
CC(=O)c1ccc(NC(=O)Nc2cccc(Cl)c2)cc1	67*	0	-3	36	8
Cc1cc(N2CCCC2)nc2ccc(NC(=S)NCCCN3CCC(C)CC3)cc12	54*	10	-2	14	-10
CN(C)N1C(N)=C(C#N)C(c2ccc(Br)cc2)C2=C1CC(C)(C)CC2=O (stereo not drawn)	-8	-4	2	5	-6
O=C(N/N=C/c1cccc([N+](=O)[O-])c1)c1ccccc1-n1cccc1	2	2	2	13	-2
C/C(=N\NC(N)=O)c1ccc(-n2ccnc2)cc1	-2	-5	-5	-5	2
COc1ccccc1C(=O)Nc1nc2cc3c(cc2s1)OCO3	54*	-3	2	27	9
Cc1ccc(S(=O)(=O)NC(C)(C)CSc2nncn2N)cc1	-83	3	-2	-77*	1
Cc1cc(NC(c2cccnc2)c2c(C)[nH]c3ccccc23)no1 (stereo not drawn)	12	8	16*	3	10
CC(C)c1ccccc1NC(=O)CNCCc1ccc(C(F)(F)F)cc1	-16	-65	5	-3	-36
